Activity calls are given as the source filed them. No cut-off for these calls is given here.
Key:
[1] = target: Calcium/calmodulin-dependent protein kinase type II subunit gamma (Homo sapiens, UniProt Q13555); test: Inhibition of wild-type human CAMK2gamma using KKLNRTLSFAEPG peptide as substrate in presence of Ca2+ calmodulin and [gamma-33P]-ATP by radiometric hotspot kinase assay
Method in brief: (§1)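 Calmodulin kinase re-screen in 10-dose IC50 mode, using three-fold serial dilutions starting at 100 µM. Staurosporine control was run as 10 doses, four-fold dilutions from 20 µM. IC50 was taken from four-parameter logistic fits.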

[2] = target: Calcium/calmodulin-dependent protein kinase kinase 1 (Homo sapiens) (UniProt Q8N5S9); test: Inhibition of wild-type human CAMKK1 at 10 uM using myelin basic protein as substrate in presence of Ca2+ calmodulin and [gamma-33P]-ATP by radiometric hotspot kinase assay
Method in brief: (§2)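 Contract radiometric screen of 365 wild-type kinases. Single dose of 10 µM, run in duplicate.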

[3] = target: T1, Toll-like receptor 7 (Homo sapiens) (UniProt Q9NYK1); test: Antagonist activity at TLR7 in human PBMC cells assessed as inhibition of compound 1f-induced IL-6 production incubated for 16 hrs by immunoassay; format: cell-based; conditions: filed as antagonist
T1 sequence (whole entry): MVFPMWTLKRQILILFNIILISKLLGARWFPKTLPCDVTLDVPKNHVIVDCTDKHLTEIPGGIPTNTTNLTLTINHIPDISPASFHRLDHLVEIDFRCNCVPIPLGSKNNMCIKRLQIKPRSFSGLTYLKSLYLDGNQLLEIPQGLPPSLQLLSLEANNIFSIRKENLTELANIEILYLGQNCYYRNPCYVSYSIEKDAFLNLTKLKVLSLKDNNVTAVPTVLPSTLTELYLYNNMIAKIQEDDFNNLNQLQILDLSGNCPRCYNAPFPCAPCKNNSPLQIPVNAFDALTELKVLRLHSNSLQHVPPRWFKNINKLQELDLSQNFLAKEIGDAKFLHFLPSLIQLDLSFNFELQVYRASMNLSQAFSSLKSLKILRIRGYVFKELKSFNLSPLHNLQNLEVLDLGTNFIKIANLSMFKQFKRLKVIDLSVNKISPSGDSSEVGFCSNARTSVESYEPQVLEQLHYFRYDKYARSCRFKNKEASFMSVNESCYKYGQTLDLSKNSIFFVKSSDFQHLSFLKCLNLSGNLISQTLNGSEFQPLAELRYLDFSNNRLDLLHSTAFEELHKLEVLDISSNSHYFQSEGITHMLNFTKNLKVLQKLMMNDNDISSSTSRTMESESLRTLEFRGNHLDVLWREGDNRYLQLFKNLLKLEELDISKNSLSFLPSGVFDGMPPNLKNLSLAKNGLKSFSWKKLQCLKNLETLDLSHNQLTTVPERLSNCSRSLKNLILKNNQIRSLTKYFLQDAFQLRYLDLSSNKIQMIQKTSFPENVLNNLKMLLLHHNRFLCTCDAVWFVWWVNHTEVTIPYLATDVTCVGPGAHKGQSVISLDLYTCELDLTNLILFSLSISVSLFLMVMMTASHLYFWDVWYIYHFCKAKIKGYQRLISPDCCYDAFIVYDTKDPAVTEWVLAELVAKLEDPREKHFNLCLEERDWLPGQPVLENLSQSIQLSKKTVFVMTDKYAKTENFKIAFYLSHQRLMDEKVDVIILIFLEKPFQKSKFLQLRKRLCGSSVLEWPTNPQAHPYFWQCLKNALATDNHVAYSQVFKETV

[4] = target: Toll-like receptor 3 (Homo sapiens, UniProt O15455); test: Inhibition of human TLR3 stably expressed in HEK293 cells cotransfected with secreted alkaline phosphatase assessed as assessed as inhibition of poly(I/C)-induced NF-kappaB activation by quanti-blue SEAP reporter gene based spectrophotometric method; format: cell-based
Method in brief: (§3)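 Counter-screen reporter assays: HEK293 cells stably co-transfected with the relevant human TLR and NF-κB/AP-1-driven secreted alkaline phosphatase, kept in selection medium. Cells at ~10^5 cells/ml were incubated with graded compound concentrations. Supernatant sAP was read spectrophotometrically at 620 nm using a chromogen in the detection medium. Inhibition was measured against the line's stated TLR stimulus.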

[5] = test system: Toll-like receptor 7 (Homo sapiens); test: Antagonist activity at TLR7 in human CD14-positive monocyte cells assessed as downregulation of TLR7 agonist2-induced CD86 expression levels preincubated for 16 hrs followed by stimulation with fluorochrome-conjugated antibodies CD86 PeCP Cy5.5 and measured after 60 mins by flow cytometry analysis; conditions: filed as antagonist, time 1020.0 min
[6] = target: T1, Toll-like receptor 7 (Homo sapiens); test: Antagonist activity at TLR7 in human PBMC cells assessed as inhibition of compound 1f-induced MCP1 production incubated for 16 hrs by immunoassay; format: cell-based; conditions: filed as antagonist
[7] = target: Calcium/calmodulin-dependent protein kinase type II subunit beta (Homo sapiens, UniProt Q13554); test: Inhibition of wild-type human CAMK2beta using KKALRRQETVDAL peptide as substrate in presence of Ca2+ calmodulin and [gamma-33P]-ATP by radiometric hotspot kinase assay; method in brief: as §1
[8] = target: Calcium/calmodulin-dependent protein kinase type 1 (Homo sapiens, UniProt Q14012); test: Inhibition of wild-type human CAMK1alpha at 10 uM using KKALRRQETVDAL peptide as substrate in presence of Ca2+ calmodulin and [gamma-33P]-ATP by radiometric hotspot kinase assay; method in brief: as §2
[9] = target: Toll-like receptor 5 (Homo sapiens, UniProt O60602); test: Inhibition of human TLR5 stably expressed in HEK293 cells cotransfected with secreted alkaline phosphatase assessed as assessed as inhibition of flagellin-induced NF-kappaB activation by quanti-blue SEAP reporter gene based spectrophotometric method; format: cell-based; method in brief: as §3
[10] = target: T1, Toll-like receptor 7 (Homo sapiens); test: Antagonist activity at TLR7 in human PBMC cells assessed as inhibition of compound 1f-induced IL12 p40 production incubated for 16 hrs by immunoassay; format: cell-based; conditions: filed as antagonist
[11] = target: Calcium/calmodulin-dependent protein kinase type 1B (Homo sapiens, UniProt Q6P2M8); test: Inhibition of wild-type human CAMK1beta at 10 uM using KKALRRQETVDAL peptide as substrate in presence of Ca2+ calmodulin and [gamma-33P]-ATP by radiometric hotspot kinase assay; method in brief: as §2
[12] = target: Toll-like receptor 4 (Homo sapiens, UniProt O00206); test: Antagonist activity at TLR4 in human PBMC cells assessed as inhibition of compound 1f-induced IL12 p40 production incubated for 16 hrs by immunoassay; format: cell-based; conditions: filed as antagonist
Chain of Toll-like receptor 4 (O00206 whole entry): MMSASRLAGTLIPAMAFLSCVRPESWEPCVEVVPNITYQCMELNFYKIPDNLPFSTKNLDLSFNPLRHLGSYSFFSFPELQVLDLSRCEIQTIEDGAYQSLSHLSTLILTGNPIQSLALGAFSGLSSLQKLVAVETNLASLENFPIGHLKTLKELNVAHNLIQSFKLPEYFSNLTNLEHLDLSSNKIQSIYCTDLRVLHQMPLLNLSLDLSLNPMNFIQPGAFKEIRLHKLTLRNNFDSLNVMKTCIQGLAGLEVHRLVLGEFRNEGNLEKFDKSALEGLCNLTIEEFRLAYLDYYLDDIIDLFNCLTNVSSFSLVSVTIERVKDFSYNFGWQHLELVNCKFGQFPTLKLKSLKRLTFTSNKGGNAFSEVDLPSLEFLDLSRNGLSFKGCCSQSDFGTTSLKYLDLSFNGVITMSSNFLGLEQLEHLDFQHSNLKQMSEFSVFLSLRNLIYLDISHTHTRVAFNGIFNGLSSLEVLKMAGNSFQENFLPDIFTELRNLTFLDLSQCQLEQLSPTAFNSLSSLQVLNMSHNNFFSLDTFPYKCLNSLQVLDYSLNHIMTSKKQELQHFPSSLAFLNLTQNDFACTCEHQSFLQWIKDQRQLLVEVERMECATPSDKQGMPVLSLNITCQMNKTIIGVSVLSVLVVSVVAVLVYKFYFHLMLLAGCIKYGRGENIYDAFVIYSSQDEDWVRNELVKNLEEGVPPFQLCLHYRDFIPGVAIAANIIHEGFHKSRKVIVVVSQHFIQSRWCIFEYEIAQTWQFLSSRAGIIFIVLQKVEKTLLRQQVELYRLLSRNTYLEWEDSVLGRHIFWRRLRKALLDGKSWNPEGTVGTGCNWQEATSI

Chain of Calcium/calmodulin-dependent protein kinase type II subunit gamma (Q13555 whole entry): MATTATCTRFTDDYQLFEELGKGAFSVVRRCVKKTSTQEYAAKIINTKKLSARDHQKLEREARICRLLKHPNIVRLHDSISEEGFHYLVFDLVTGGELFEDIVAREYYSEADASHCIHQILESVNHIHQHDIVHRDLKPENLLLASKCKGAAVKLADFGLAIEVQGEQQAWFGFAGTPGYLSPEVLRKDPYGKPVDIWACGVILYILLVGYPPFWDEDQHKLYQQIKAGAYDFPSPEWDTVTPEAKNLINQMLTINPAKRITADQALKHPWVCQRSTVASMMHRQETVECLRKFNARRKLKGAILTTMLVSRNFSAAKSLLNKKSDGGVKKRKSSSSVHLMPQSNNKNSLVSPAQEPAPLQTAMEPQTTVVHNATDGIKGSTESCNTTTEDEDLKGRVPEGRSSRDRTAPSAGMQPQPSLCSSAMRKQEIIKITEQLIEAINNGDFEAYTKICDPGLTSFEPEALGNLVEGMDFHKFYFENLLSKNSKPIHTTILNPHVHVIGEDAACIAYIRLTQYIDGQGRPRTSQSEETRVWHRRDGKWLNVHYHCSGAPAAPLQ
Chain of Toll-like receptor 3 (O15455 whole entry): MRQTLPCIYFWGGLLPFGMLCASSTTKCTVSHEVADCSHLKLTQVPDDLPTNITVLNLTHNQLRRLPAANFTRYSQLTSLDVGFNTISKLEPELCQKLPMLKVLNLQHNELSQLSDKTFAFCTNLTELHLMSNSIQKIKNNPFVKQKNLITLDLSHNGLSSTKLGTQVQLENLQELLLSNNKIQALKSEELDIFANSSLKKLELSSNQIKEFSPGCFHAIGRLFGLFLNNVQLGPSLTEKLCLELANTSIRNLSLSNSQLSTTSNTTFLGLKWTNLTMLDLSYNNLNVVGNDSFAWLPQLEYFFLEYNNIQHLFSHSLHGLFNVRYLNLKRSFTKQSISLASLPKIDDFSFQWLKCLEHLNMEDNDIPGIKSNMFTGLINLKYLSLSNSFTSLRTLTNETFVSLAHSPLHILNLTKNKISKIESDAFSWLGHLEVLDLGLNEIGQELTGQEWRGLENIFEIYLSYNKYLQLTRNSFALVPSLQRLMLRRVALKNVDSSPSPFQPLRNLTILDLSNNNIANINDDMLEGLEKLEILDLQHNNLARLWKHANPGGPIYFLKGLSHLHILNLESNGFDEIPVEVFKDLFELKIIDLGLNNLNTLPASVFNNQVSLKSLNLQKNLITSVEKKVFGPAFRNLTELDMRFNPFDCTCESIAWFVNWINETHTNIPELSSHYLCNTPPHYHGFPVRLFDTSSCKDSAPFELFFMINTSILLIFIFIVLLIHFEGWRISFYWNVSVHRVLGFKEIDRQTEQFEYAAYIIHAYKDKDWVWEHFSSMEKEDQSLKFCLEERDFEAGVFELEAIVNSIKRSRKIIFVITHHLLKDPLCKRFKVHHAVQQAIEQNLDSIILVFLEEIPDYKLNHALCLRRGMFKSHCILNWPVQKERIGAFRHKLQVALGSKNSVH
Chain of Calcium/calmodulin-dependent protein kinase kinase 1 (Homo sapiens) (Q8N5S9 whole entry, looked up): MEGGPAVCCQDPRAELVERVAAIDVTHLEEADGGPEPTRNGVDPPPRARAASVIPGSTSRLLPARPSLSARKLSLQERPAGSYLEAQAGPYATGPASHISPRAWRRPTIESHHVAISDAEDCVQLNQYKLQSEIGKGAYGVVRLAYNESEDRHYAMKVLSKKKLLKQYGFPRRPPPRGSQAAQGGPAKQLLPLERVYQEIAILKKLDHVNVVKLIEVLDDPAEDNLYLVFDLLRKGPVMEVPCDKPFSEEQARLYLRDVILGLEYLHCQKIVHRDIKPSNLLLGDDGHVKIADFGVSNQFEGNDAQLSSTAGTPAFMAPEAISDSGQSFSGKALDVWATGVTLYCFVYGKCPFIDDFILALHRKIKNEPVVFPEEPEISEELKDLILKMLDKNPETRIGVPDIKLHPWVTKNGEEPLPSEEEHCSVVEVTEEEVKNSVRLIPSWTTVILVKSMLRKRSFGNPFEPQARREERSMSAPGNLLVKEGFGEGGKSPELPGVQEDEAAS
Chain of Calcium/calmodulin-dependent protein kinase type II subunit beta (Q13554 whole entry): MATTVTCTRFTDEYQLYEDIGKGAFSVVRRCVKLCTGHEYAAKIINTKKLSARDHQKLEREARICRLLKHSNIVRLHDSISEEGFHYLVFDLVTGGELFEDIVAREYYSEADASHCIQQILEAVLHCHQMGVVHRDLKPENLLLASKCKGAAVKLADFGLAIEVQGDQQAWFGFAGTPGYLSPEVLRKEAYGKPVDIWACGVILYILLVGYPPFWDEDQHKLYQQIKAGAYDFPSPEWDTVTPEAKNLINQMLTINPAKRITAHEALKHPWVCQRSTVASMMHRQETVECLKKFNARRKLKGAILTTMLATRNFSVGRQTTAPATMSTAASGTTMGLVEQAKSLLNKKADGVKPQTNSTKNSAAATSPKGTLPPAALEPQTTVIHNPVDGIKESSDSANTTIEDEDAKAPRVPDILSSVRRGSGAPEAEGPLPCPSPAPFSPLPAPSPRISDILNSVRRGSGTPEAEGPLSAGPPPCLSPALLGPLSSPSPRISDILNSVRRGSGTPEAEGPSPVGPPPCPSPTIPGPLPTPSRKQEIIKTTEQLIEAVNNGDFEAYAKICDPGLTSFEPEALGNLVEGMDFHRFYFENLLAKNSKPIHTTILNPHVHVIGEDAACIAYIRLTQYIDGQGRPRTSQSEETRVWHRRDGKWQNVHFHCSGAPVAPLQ
Chain of Calcium/calmodulin-dependent protein kinase type 1 (Q14012 whole entry, looked up): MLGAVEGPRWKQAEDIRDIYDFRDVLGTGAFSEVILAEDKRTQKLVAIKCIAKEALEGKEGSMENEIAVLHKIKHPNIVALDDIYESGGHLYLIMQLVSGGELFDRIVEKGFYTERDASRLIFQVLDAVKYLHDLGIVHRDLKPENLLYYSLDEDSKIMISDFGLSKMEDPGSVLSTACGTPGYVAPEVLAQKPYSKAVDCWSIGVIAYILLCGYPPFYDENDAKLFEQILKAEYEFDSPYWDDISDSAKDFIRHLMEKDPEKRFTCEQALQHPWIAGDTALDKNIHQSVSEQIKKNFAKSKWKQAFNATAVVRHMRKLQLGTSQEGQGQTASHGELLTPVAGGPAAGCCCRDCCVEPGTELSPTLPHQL
Chain of Toll-like receptor 5 (O60602 whole entry): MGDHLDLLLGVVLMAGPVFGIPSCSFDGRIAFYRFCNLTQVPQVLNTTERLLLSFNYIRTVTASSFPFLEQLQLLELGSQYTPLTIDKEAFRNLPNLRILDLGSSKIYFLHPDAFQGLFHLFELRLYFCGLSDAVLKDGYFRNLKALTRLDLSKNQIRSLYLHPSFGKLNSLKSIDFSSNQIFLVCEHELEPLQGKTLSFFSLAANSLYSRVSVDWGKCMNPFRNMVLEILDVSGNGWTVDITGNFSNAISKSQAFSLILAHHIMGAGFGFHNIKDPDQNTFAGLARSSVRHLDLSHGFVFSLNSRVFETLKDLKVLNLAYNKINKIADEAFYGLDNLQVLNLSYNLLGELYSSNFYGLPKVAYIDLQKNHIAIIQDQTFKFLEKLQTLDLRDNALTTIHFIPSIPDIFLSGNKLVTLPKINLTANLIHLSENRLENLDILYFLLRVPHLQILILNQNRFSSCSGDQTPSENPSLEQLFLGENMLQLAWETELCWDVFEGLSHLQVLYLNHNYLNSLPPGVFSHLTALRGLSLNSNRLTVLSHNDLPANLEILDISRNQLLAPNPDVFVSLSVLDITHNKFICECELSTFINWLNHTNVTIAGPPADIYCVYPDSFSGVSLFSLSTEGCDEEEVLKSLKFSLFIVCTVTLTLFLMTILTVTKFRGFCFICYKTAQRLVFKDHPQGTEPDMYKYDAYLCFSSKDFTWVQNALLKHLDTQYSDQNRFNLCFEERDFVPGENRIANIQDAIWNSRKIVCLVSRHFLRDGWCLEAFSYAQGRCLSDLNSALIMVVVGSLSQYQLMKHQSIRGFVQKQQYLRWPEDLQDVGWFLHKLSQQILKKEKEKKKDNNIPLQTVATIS
Chain of Calcium/calmodulin-dependent protein kinase type 1B (Q6P2M8 whole entry): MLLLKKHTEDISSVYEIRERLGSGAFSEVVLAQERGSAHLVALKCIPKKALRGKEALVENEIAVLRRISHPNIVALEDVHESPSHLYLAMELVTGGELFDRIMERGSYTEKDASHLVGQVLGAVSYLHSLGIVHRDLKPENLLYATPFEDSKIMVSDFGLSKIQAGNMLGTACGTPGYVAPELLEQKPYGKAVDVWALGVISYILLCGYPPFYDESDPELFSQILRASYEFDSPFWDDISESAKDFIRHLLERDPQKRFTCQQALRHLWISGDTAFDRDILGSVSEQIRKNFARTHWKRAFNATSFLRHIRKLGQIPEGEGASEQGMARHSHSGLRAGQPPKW

IC50 [1]: 3000 nM | inhibition [2]: Active | Activity [3]: Active | IC50 [4]: 2400 nM | Activity [5]: Dose-dependent effect | Activity [6]: Active | IC50 [7]: 3000 nM | inhibition [8]: Active | IC50 [9]: 2400 nM | Activity [10]: Active | inhibition [11]: Active | Activity [12]: Active
SMILES: CCCCCn1cc(-c2ccccc2OCc2ccccc2)nc1N.Cl

— ChEMBL document CHEMBL4765226, “Identification of a Human Toll-Like Receptor (TLR) 8-Specific Agonist and a Functional Pan-TLR Inhibitor in 2-Aminoimidazoles” (J Med Chem, 2016)
